Calls of active or inactive are those of the source. The calls are words filed in the database; no cut-off is given here. Some results are limits rather than exact numbers.

For data set [1], the system named is Trypanosoma cruzi. Briefly: Growth inhibition of Trypanosoma cruzi Tulahuen amastigote forms infected in human THP1 cells at 100 uM after 48 hrs relative to control. The format is functional. Particulars: THP-1, 48 h, read-out: GI. Put shortly:
(§1)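 PMA-differentiated THP-1 macrophages (4.0 × 10^4 cells/well, 100 ng/ml, 72 h) infected with trypomastigotes at 2:1 parasite/cell overnight at 37 °C. Washed, then 24 h more for amastigote transformation. Compounds added in triplicate for 48 h at 37 °C, 5% CO2. Read-out: CPRG 100 µM with 0.1% NP-40 for 16 h, OD 570/630 nm. Negative control DMSO 1%.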

Data set [2] concerns Trypanosoma cruzi. Briefly: Trypanocidal activity against Trypanosoma cruzi Tulahuen amastigote forms infected in human THP1 cells after 48 hrs. To be noted: THP-1, 48 h. In kind it is functional, cell-based. A digest of the protocol: as §1
The nature of data set [3]: Cytotoxicity against human THP1 cells assessed as reduction in cell viability after 72 hrs by MTT assay. In kind it is cell-based. Particulars: THP-1 cells. A digest of the protocol:
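PMA-differentiated THP-1 cells exposed to serial dilutions from 15.6 to 500 µM for 72 h at 37 °C, 5% CO2. Viability by MTT reduction to formazan, dissolved in DMSO, OD 540 nm. Gives CC50.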

A short description of data set [4]: Selectivity index, ratio of CC50 for human THP1 cells to IC50 for Trypanosoma cruzi Tulahuen amastigote forms infected in human THP1 cells. The format is toxicity, cell-based. To be noted: read-out: Ratio CC50/IC50. Put shortly: (§2)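 Ratio of CC50 from the 72 h MTT assay in PMA-differentiated THP-1 cells to IC50 against intracellular amastigotes in THP-1 cells measured by CPRG read-out after 48 h.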

The test system of data set [5] is Trypanosoma cruzi. Briefly: Trypanocidal activity against Trypanosoma cruzi Tulahuen trypomastigote forms at 3.9 to 250 uM after 72 hrs by MTT assay. In kind it is functional. A digest of the protocol:
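Culture-derived Tulahuen trypomastigotes raised from infected L929 cells, 1.5 × 10^6 parasites/well. Compounds serially diluted from 250 to 3.9 µM, incubated 72 h at 37 °C, 5% CO2. Viability by MTT, OD 540 nm after dissolving formazan in DMSO. Negative control DMSO 1%.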

In data set [6] the test system is Leishmania amazonensis. Description: Growth inhibition of Leishmania amazonensis MHOM/BR/77/LTB0016 amastigote forms expressing beta-galactosidase infected in human THP1 cells at 100 uM after 48 hrs relative to control. To be noted: for inhibition of growth at 100 µM: MHOM/BR/77/LTB0016, THP-1, 48 h, read-out: GI. In kind it is functional. A digest of the protocol: (§3)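 THP-1 cells seeded at 4.0 × 10^4 cells/well and differentiated with PMA 100 ng/ml for 72 h. Promastigotes (4-day culture) opsonized 1 h at 34 °C in RPMI-1640 with 10% heat-inactivated human B+ serum. Infection at 10:1 parasite/cell for 3 h at 34 °C, washed, then 24 h for amastigote transformation. Compound treatment in triplicate for 48 h at 34 °C. Read-out: CPRG 100 µM with 0.1% NP-40, 16 h, OD 570/630 nm. Negative control DMSO 1%.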

For data set [7], the system named is Leishmania amazonensis. Description: Antileishmanial activity against Leishmania amazonensis MHOM/BR/77/LTB0016 amastigote forms expressing beta-galactosidase infected in human THP1 cells after 48 hrs. Particulars: MHOM/BR/77/LTB0016, THP-1, 48 h. The format is functional, cell-based. A digest of the protocol:
as §3

Data set [8] in a line: Selectivity index, ratio of CC50 for human THP1 cells to IC50 for Leishmania amazonensis MHOM/BR/77/LTB0016 amastigote forms expressing beta-galactosidase infected in human THP1 cells. In kind it is toxicity, cell-based. To be noted: read-out: Ratio CC50/IC50. A digest of the protocol: as §2
For data set [9], the system named is Leishmania infantum. Description: Growth inhibition of Leishmania infantum MHOM/BR/74/PP75 amastigote forms expressing beta-galactosidase infected in human THP1 cells at 50 uM after 48 hrs relative to control. Particulars: MHOM/BR/74/PP75, THP-1, 48 h, read-out: GI. In kind it is functional. A digest of the protocol: as §3
Data set [10] concerns the target Trypanothione reductase (Trypanosoma cruzi, UniProt P28593). Description: Inhibition of Trypanosoma cruzi trypanothione reductase expressed in Escherichia coli BL21(DE3) using T(S)2 as substrate incubated for 30 mins in presence of NADPH measured for 30 mins. A digest of the protocol:
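Enzyme purified by affinity chromatography. Then T(S)2 1 µM and compound in DMSO added, 30 min at 27 °C, followed by further DTNB. A412 followed for 30 min. Negative control DMSO 1%.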

The test system of data set [11] is Leishmania amazonensis. Description: Growth inhibition of Leishmania amazonensis MHOM/BR/77/LTB0016 amastigote forms expressing beta-galactosidase infected in human THP1 cells at 2 uM after 48 hrs relative to control. In kind it is functional. To be noted: MHOM/BR/77/LTB0016, THP-1, 48 h, read-out: GI. Put shortly:
as §3

For data set [12], the system named is Trypanosoma cruzi. Description: Growth inhibition of Trypanosoma cruzi Tulahuen amastigote forms infected in human THP1 cells at 100 uM using compound after 1 week storage measured after 48 hrs. The format is functional, cell-based.
A short description of data set [13]: Chemical stability in DMSO after 1 week by mass spectrometric analysis. The format is physicochemical. To be noted: 168 h.
Data set [14] has as its system Trypanosoma cruzi. Briefly: Growth inhibition of Trypanosoma cruzi Tulahuen amastigote forms infected in human THP1 cells at 20 uM after 48 hrs relative to control. To be noted: THP-1, 48 h, read-out: GI. In kind it is functional. A digest of the protocol:
as §1

Data set [15] deals with Trypanosoma cruzi. Description: Antitrypanosomal activity against Trypanosoma cruzi trypomastigote forms. The format is functional.

Trypanothione reductase, sequence (P28593 whole entry): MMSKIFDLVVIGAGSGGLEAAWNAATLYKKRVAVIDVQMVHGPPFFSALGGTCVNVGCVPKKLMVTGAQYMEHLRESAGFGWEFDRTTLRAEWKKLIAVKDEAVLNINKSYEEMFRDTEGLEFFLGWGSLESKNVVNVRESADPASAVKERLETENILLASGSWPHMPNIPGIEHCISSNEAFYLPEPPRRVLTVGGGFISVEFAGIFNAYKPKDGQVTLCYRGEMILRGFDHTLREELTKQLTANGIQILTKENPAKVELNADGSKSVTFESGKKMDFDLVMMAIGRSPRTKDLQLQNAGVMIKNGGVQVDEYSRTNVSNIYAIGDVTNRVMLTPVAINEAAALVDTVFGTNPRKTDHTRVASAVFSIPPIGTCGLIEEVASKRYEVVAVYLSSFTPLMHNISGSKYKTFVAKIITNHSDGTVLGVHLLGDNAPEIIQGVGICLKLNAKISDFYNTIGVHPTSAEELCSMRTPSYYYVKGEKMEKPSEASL

With `ClCc1ccc(-c2cc(-c3ccc4c(c3)OCO4)no2)cc1`, the inhibition of growth at 100 µM in [1] stood at 95.8%; in [6], 57.7%. Besides, the IC50 in data set [2] was 1.13 µM; in data set [7], 5.08 µM; in data set [10] it was over 100 µM. For the same molecule, in data set [3], the CC50 at 72 h stood at 182 µM. The figures for the selectivity ratio in data set [4] and in data set [8] were 161 and 35.8, respectively. Further, the result in data set [5] was inactive. For the same molecule, in data set [9], the inhibition of growth at 50 µM was found to be 9.01%.
`Nc1ccc(-c2cc(-c3ccccc3)no2)cc1`: the inhibition of growth at 100 µM in [1] came out at 73%. The molecule further registered an IC50 in data set [2] of 90.4 µM. For the same molecule, the CC50 at 72 h in data set [3] turned out to be 407 µM. Also, the selectivity ratio in data set [4] worked out at 4.5. Also, the outcome in [5] was inactive.
Turning to `C[C@@H]1[C@H](O)[C@@H](C)/C=C/C=C/C=C/C=C/C=C/C=C/C=C/[C@H](O[C@@H]2O[C@H](C)[C@@H](O)[C@H](N)[C@@H]2O)C[C@@H]2O[C@](O)(C[C@@H](O)C[C@@H](O)[C@H](O)CC[C@@H](O)C[C@@H](O)CC(=O)O[C@H]1C)C[C@H](O)[C@H]2C(=O)O` [AMPHOTERICIN B], the CC50 at 72 h in [3] was 27.9 µM. Further, the inhibition of growth at 2 µM in data set [11] worked out at 81.6%. This molecule also showed an IC50 in [7] of 0.14 µM. The selectivity ratio in data set [8] was determined as 199.
As for `COc1ccc(-c2cc(CN=[N+]=[N-])on2)cc1`, the inhibition of growth at 100 µM in data set [1] was determined as 60.4%. Also, in data set [3], the CC50 at 72 h was under 15.6 µM. In addition, the “growth inhibition (GI)” value in data set [12] is “inactive”. Besides, in data set [13], the Stability entry is reported as “Unstable”. Besides, in data set [5], the result was inactive.
On to `c1ccc(-c2cc(-c3ccc4c(c3)OCO4)no2)cc1`, for which, in data set [1], the inhibition of growth at 100 µM worked out at 64.8%. The molecule also registered an IC50 in data set [2] of 23 µM. Further, the CC50 at 72 h in data set [3] was over 500 µM. Further, in [4], the selectivity ratio is over 21.7. Moreover, the result in data set [5] was inactive. In data set [6], the “growth inhibition (GI)” value was “inactive”.
With `O=C(Cn1ccnc1[N+](=O)[O-])NCc1ccccc1` [BENZNIDAZOLE], the inhibition of growth at 20 µM in [14] amounted to 85.9%. The CC50 at 72 h in data set [3] was over 500 µM. In [4], the selectivity ratio is over 49.1.
For the molecule `COc1ccc([C@H]2O[C@@H](c3ccc(OC)c(OC)c3)[C@@H](C)[C@@H]2C)cc1OC`, the IC50 in [15] turned out to be 2.3 µM.
For `OCc1ccc(-c2cc(-c3ccc4c(c3)OCO4)no2)cc1`, the inhibition of growth at 100 µM in data set [1] was determined as 65%; in [6], 0%. Further, the IC50 is 5.26 µM in data set [2] and over 100 µM in [10]. Also, the CC50 at 72 h in [3] was found to be 70.2 µM. Moreover, the selectivity ratio in data set [4] came out at 13.3. Moreover, the result in [5] was inactive.
Turning to `COc1cc([C@@H]2O[C@@H](c3cc(OC)c(OC)c(OC)c3)[C@H](C)[C@H]2C)cc(OC)c1OC` [GRANDISIN], the IC50 in [15] is 3.7 µM.
As for `O=[N+]([O-])c1ccc(-c2cc(CO)on2)cc1`, the inhibition of growth at 100 µM turned out to be 12.2% in data set [1] and 4.98% in data set [6]. Besides, the IC50 in data set [2] and in data set [7] was over 100 µM each time. The outcome in data set [5] was inactive.
Consider `Cc1ccc(-c2cc(-c3ccc4c(c3)OCO4)no2)cc1`, for which the inhibition of growth at 100 µM is 81.7% in data set [1] and 28.1% in data set [6]. Moreover, the IC50 in data set [2] is 1.74 µM; in data set [7], over 100 µM; in data set [10], over 100 µM. Further, the CC50 at 72 h in data set [3] was determined as 81.3 µM. Moreover, in data set [4], the selectivity ratio was determined as 46.7. Moreover, in data set [5], the outcome was inactive.
In the case of `CC(=O)OCc1ccc(-c2cc(-c3ccc4c(c3)OCO4)no2)cc1`, the results for the inhibition of growth at 100 µM in data set [1] and in [6] were 47.6% and 15.7%, respectively. Moreover, the figures for the IC50 in data set [2] and in [7] were 23.2 µM and over 100 µM, respectively. Moreover, the CC50 at 72 h in [3] was over 500 µM. For the same molecule, in data set [4], the selectivity ratio is over 21.5. For the same molecule, the result in data set [5] was inactive.

One may read the IC50 as the concentration at which inhibition is half-maximal. In general, CC50 refers to the concentration at which the toxic effect on the cells reaches its halfway point.

These data come from ChEMBL document CHEMBL3997809, “Design and synthesis of a new series of 3,5-disubstituted isoxazoles active against Trypanosoma cruzi and Leishmania amazonensis” (Eur J Med Chem, 2017).
